Reference: ChEMBL document CHEMBL1147098, “Growth inhibition of Toxoplasma gondii and Plasmodium falciparum by nanomolar concentrations of 1-hydroxy-2-dodecyl-4(1H)quinolone, a high-affinity inhibitor of alternative (type II) NADH dehydrogenases” (Antimicrob Agents Chemother, 2007)
Values belong to the compound of their own block, whether it stands above or below them. The source made the active and inactive calls. The rule behind the calls is not given here.

Experiments:
[1] = test system: Plasmodium falciparum; assay: Reduced parasitaemia in Plasmodium falciparum FCBR ring stage parasites; type: functional, organism-based
Summary of the method: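 Sorbitol-synchronized FCBR ring-stage cultures (initial parasitemia 3.2%) in T25 flasks, exposed 48 h to 1 μM, 100 nM, 10 nM and 1 nM. Parasitemia counted on Giemsa-stained blood smears relative to DMSO control.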

[2] = test system: Toxoplasma gondii; assay: Inhibition of Toxoplasma gondii RH replication in human foreskin fibroblasts incubated for 24 hrs with drug after 2 hrs postinfection by immunofluorescence microscopy; type: functional, organism-based
[3] = test system: Toxoplasma gondii; assay: Inhibition of Toxoplasma gondii RH replication in human foreskin fibroblasts incubated for 24 hrs with drug after 36 hrs postinfection by immunofluorescence microscopy; type: functional, organism-based
[4] = test system: Toxoplasma gondii; assay: Effect on Toxoplasma gondii RH growth in human foreskin fibroblasts incubated with 1 uM for 24 hrs assessed as recovery after 72 hrs without drug; type: functional
[5] = test system: Toxoplasma gondii; assay: (§1) Effect on Toxoplasma gondii RH growth in human foreskin fibroblasts incubated with 0.1 uM for 24 hrs after 6 hrs postinfection assessed as recovery after 72 hrs without drug; type: functional
[6] = test system: HFF; assay: Inhibitory effect on metabolic activity of HFF cells upto 10 uM by Alamar Blue assay; type: functional, cell-based; conditions: Homo sapiens
[7] = test system: Toxoplasma gondii; assay: Inhibition of Toxoplasma gondii lacZ-transfected RH strain in human foreskin fibroblasts assessed as beta galactosidase activity after 30 hrs by colorimetric assay; type: functional, organism-based
Summary of the method: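 lacZ-expressing RH tachyzoites (1 × 10^4/well) infected HFF for 4 h at 37°C in 1% DMEM without phenol red, washed, then exposed in duplicate to 1, 0.1, 0.01 and 0.001 μM with 100 μM chlorophenol red-β-D-galactopyranoside (final) at 37°C. Absorbance at 570 and 630 nm read at 30 h postinfection.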

[8] = test system: Toxoplasma gondii; assay: Inhibition of invasion of Toxoplasma gondii RH in human foreskin fibroblasts assessed as decreased infection rate pretreated with 1 to 1000 nM after 2 hrs before infection; type: functional, organism-based
Summary of the method: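 Extracellular tachyzoites pretreated 2 h with 1 to 1,000 nM before infecting HFF; infection rate compared with untreated parasites.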

[9] = test system: Plasmodium falciparum; assay: Inhibition of Plasmodium falciparum trophozoite replication after 36 hrs by fluorometric assay; type: functional, organism-based
Summary of the method: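 FCBR young trophozoites (2% initial parasitemia) in RPMI 1640 with 10% human plasma and group A erythrocytes, gassed 90% N2/5% O2/5% CO2, exposed 36 h to 1 μM-1 nM. Erythrocytes lysed with saponin, pellets solubilized in guanidium-HCl/sodium acetate, stained with Hoechst 33258, read at 340/460 nm in triplicate. 2 μM chloroquine defined background.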

[10] = test system: Toxoplasma gondii; assay: Susceptibility of Toxoplasma gondii lacZ-transfected RH strain in human foreskin fibroblasts assessed as growth at 0.1 uM to 0.01 uM after 30 hrs by colorimetric assay; type: functional
Summary of the method: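 HFF infected with β-galactosidase-expressing RH strain and exposed to 1-hydroxy-2-alkyl-4(1H)quinolone alkyl derivatives at 0.1 and 0.01 μM. Replication quantified by colorimetric β-galactosidase assay with chlorophenol red-β-D-galactopyranoside substrate.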

[11] = test system: Toxoplasma gondii; assay: Effect on Toxoplasma gondii RH growth in human foreskin fibroblasts incubated with 0.1 uM for 24 hrs assessed as recovery after 72 hrs without drug; type: functional
[12] = test system: Toxoplasma gondii; assay: as §1; type: functional; remark: listed apart in the source
[13] = test system: Toxoplasma gondii; assay: Inhibition of Toxoplasma gondii RH replication in human foreskin fibroblasts incubated for 24 hrs with drug after 2 hrs postinfection by immunofluorescence microscopy

IC50 [1]: 54.7 nM | IC50 [9]: 14 nM
SMILES: CCCCCCCCCCCCc1cc(=O)c2ccccc2n1O
IC50 [2]: 2.4 nM | IC50 [3]: 4 nM | Activity [4]: 2.9% | Activity [5]: 65.8% | Activity [6]: inactive | IC50 [7]: 3.7 nM | Activity [8]: inactive | Activity [10]: 42.6% | Activity [11]: 49.3% | Activity [12]: 65.8%

SMILES: CCCCCCc1cc(=O)c2ccccc2n1O
Activity [10]: 16.3%

SMILES: CCCCCCCCc1cc(=O)c2ccccc2n1O
Activity [10]: 14.8%

SMILES: O=C1C(O)=C([C@H]2CC[C@H](c3ccc(Cl)cc3)CC2)C(=O)c2ccccc21 [ATOVAQUONE]
IC50 [13]: 9 nM

SMILES: CCCCCc1cc(=O)c2ccccc2n1O
Activity [10]: 98.2%

SMILES: CCCCCCCCCCCCCCc1cc(=O)c2ccccc2n1O
Activity [10]: 37.9%
